Data reported in ChEMBL document CHEMBL1126272, “Inhibition of collagenase by aranciamycin and aranciamycin derivatives” (J Med Chem, 1992).
Activity calls are given as the source filed them. The rule behind the calls is not given here.

Columns and labels:
[1] = Concentration inhibiting [3H]TdR incorporation in Yoshida sarcoma tumor cells in vitro in rats; type: functional, cell-based, Rattus norvegicus
Outline: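 Yoshida sarcoma cells kept by weekly intraperitoneal passage in Lewis rats. Peritoneal cells washed, placed in RPMI 1640 with 10% FCS at 37 °C, 5% CO2. Nonadherent cells taken after 2 h, set at 10^6 cells/mL, then exposed 24 h to compounds (10^-8–10^-4 M, DMSO ≤0.5%). [3H]thymidine (1 μCi/mL) given for the last 4 h. IC50 for incorporation into DNA read from dose-response curve.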

[2] = target: Serine protease 1 (Homo sapiens) (UniProt P07477); experiment: Inhibitory activity against trypsin at 10e-5 M; NI = no inhibition
Outline: (§1)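 Trypsin dissolved at 1 mg/mL in PBS pH 7.5. Substrate N-α-benzoyl-L-arginine-p-nitroanilide, 0.2 mM in PBS with 5% DMSO, preincubated 5 min at 37 °C with or without compound. Enzyme then added and the reaction followed at 410 nm for 5 min. Compounds dissolved in DMSO, ≤0.5% in samples.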

[3] = target: T1, Chymotrypsin-like elastase family member 2A (Sus scrofa) (UniProt P08419); experiment: Inhibitory activity against elastase at a concentration of 10e-5 M; NI means no inhibition
T1 sequence (whole entry): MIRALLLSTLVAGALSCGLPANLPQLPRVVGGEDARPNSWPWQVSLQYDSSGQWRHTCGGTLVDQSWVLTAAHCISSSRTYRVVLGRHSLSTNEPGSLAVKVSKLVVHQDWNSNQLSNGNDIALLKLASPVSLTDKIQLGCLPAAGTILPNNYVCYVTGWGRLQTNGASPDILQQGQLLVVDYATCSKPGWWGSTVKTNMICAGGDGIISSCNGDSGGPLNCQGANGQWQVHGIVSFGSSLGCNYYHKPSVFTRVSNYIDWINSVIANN
Outline: as §1, with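 “Porcine pancreatic elastase diluted to 2” for “Trypsin dissolved at 1”, “N-acetyl-Ala-Ala-Ala-p-nitroanilide,” for “N-α-benzoyl-L-arginine-p-nitroanilide,”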

[4] = target: Pancreatic elastase (Sus scrofa) (UniProt P08419+P00772); experiment: Inhibition of Pancreatic elastase at 10e-5 M; NI means no inhibition; type: protein assay
Outline: as §1, with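 “Porcine pancreatic elastase diluted to 2” for “Trypsin dissolved at 1”, “N-acetyl-Ala-Ala-Ala-p-nitroanilide,” for “N-α-benzoyl-L-arginine-p-nitroanilide,”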

Sequence of Serine protease 1 (Homo sapiens) (P07477 whole entry): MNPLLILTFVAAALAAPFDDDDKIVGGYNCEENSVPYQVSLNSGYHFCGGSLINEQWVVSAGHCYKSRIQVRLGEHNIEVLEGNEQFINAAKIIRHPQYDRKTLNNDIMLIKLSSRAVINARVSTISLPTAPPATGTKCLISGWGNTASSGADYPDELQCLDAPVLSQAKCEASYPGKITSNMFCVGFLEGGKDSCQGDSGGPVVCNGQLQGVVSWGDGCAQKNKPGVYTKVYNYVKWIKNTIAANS
Sequence of Pancreatic elastase (Sus scrofa) (P00772 whole entry, looked up, one chain of several): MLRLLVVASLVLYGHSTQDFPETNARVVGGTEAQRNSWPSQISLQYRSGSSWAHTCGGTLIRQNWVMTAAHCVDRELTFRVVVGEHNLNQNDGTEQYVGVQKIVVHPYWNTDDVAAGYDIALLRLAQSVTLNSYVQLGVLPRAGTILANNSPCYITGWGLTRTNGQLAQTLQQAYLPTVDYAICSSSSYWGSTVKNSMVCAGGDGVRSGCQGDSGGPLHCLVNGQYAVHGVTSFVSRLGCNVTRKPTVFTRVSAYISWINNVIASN

Row | IC50 [1] [nM] | inhibition [2] | inhibition [4] | Compound | inhibition [3]
1 | 630 | inactive | inactive | COC1C(O[C@@H]2c3c(cc4c(c3O)C(=O)c3c(ccc(N(C)C)c3O)C4=O)C(=O)[C@@](C)(O)[C@H]2OC)OC(C)C(O)C1O (some centres undefined) | –
2 | 600 | inactive | inactive | CO[C@H]1[C@H](O)c2c(cc3c(c2O)C(=O)c2c(O)cccc2C3=O)C(=O)[C@@]1(C)O | –
3 | 4700 | inactive | inactive | COC1C(C)OC(O[C@@H]2c3c(cc4c(c3O)C(=O)c3c(O)cccc3C4=O)C(=O)[C@@](C)(O)[C@H]2OC)C(OC)C1OC (some centres undefined) | –
4 | < 20 | inactive | inactive | COc1cccc2c1C(=O)c1c(O)c3c(c(O)c1C2=O)C[C@@](O)(C(=O)CO)C[C@@H]3O[C@H]1C[C@H](N)[C@H](O)[C@H](C)O1 [DOXORUBICIN] | –
5 | 3900 | inactive | inactive | COC1C(O[C@@H]2c3c(cc4c(c3O)C(=O)c3c(O)cccc3C4=O)C(/N=N/S(=O)(=O)c3ccc(C)cc3)[C@@](C)(O)[C@H]2OC)OC(C)C(O)C1O (some centres undefined) | –
6 | 1400 | inactive | inactive | COC1C(O[C@@H]2c3c(cc4c(c3O)C(=O)c3c(O)cccc3C4=O)C(=O)[C@@](C)(O)[C@H]2OC)OC(C)C(O)C1O[Si](C)(C)C(C)(C)C (some centres undefined) | –
7 | 1300 | inactive | inactive | COC1C(O[C@@H]2c3c(cc4c(c3O)C(=O)c3c(O)cccc3C4=O)C(=O)[C@@](C)(O)[C@H]2OC)OC(C)C(OC(C)=O)C1OC(C)=O (some centres undefined) | –
8 | 1000 | inactive | inactive | COC1C(O[C@@H]2c3c(cc4c(c3O)C(=O)c3c(O)cccc3C4=O)C(=O)[C@](C)(O)[C@H]2OC)OC(C)C(O)C1O (some centres undefined) | –
9 | < 20 | inactive | inactive | COc1cccc2c1C(=O)c1c(O)c3c(c(O)c1C2=O)C[C@@](O)(C(C)=O)C[C@@H]3O[C@H]1C[C@H](N)[C@H](O)[C@H](C)O1 [DAUNORUBICIN] | –
10 | 5000 | inactive | inactive | COC1C(O[C@@H]2c3c(cc4c(c3O)C(=O)c3c(O)c(N(C)C)cc(N(C)C)c3C4=O)C(=O)[C@@](C)(O)[C@H]2OC)OC(C)C(O)C1O (some centres undefined) | –
11 | 2200 | inactive | inactive | COC1C(O[C@@H]2c3c(cc4c(c3O)C(=O)c3c(O)cccc3C4=O)C(=O)[C@@](C)(O)[C@H]2OC)OC(C)C(O)C1O (some centres undefined) | –
12 | 630 | inactive | inactive | CCOP(=O)(OCC)O[C@]1(C)C(=O)c2cc3c(c(O)c2[C@@H](OC2OC(C)C(O)C(O)C2OC)[C@@H]1OC)C(=O)c1c(O)cccc1C3=O (some centres undefined) | –

Row | Compound | IC50 [1] [nM] | inhibition [2] | inhibition [4] | inhibition [3]
13 | CC[C@@]1(O)C[C@H](O[C@H]2C[C@H](N(C)C)[C@H](O[C@H]3C[C@H](O)[C@H](O[C@H]4CCC(=O)[C@H](C)O4)[C@H](C)O3)[C@H](C)O2)c2c(cc3c(c2O)C(=O)c2c(O)cccc2C3=O)[C@H]1C(=O)OC [ACLARUBICIN] | < 20 | inactive | – | inactive
